ChEMBL document CHEMBL5370575, “Probing the Cytotoxic Signaling Induced by Eupenifeldin in Ovarian Cancer Models” (J Nat Prod, 2023)
Active and inactive are the calls of the source. The rule behind the calls is not given here.

Assays:
OVCAR-3 [1] = experiment: Induction of apoptosis in human OVCAR-3 cells assessed as increase in apoptotic cells at 25 nM incubated for 48 hrs by Annexin V-FITC/propidium iodide staining based analysis; assay type: functional, cell-based
Procedure, shortened: (§1)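 OVCAR5/OVCAR8 seeded at 175 000 and OVCAR3 at 190 000 cells per 60 mm dish, attached overnight, treated 48 h (10, 25 or 50 nM). Media and cells collected, PBS-washed, stained with annexin V-FITC/propidium iodide and read on a cell counter with gating per kit. Three biological replicates, mean ± SEM, Dunnett's test.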

OVCAR-3 [2] = experiment: Induction of apoptosis in human OVCAR-3 cells assessed as increase in necrotic cells at 25 nM incubated for 48 hrs by Annexin V-FITC/propidium iodide staining based analysis; assay type: functional, cell-based; procedure, shortened: as §1
OVCAR-3 [3] = experiment: Induction of apoptosis in human OVCAR-3 cells assessed as increase in cleaved PARP expression level at >=10 nM incubated for 72 hrs by Western blotting analysis
OVCAR-3 [4] = experiment: Induction of apoptosis in human OVCAR-3 cells assessed as decrease in caspase-3/7 activity at 50 nM incubated for 48 hrs in presence of by ZVAD-FMK fluorescent reporter assay
OVCAR-8 [5] = experiment: Induction of apoptosis in human OVCAR-8 cells assessed as increase in necrotic cells at 25 nM incubated for 48 hrs by Annexin V-FITC/propidium iodide staining based analysis; assay type: functional, cell-based; procedure, shortened: as §1
OVCAR-5 [6] = experiment: Induction of apoptosis in human OVCAR-5 cells at 25 nM incubated for 48 hrs by Annexin V-FITC/propidium iodide staining based analysis; assay type: functional, cell-based; procedure, shortened: as §1
OVCAR-3 [7] = experiment: Induction of autophagy in human OVCAR-3 cells assessed as reduction in cell viability at 25 nM incubated for 72 hrs in presence of bafilomycin by CellTiter-Blue Cell Viability assay; assay type: functional, cell-based
Procedure, shortened: (§2)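 5000 cells/well attached overnight, then treated 72 h with 25 nM alone or with bafilomycin A1 (5 nM; OVCAR8 also at 1 nM); bafilomycin alone as control. Viability by CellTiter-Blue fluorescence, normalised to vehicle. One-way ANOVA with Tukey's test.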

OVCAR-3 (Homo sapiens) [8] = experiment: Anti-ferroptotic activity against human OVCAR-3 cells assessed as decrease in lipid peroxidation at 50 nM incubated for 24 hrs in presence of ferrostatin-1 by C11-BODIPY staining based flow cytometric analysis
OVCAR-3 [9] = experiment: Induction of apoptosis in human OVCAR-3 cells assessed as increase in caspase-3/7 activity at 50 nM incubated for 48 hrs by fluorescent reporter assay
OVCAR-5 [10] = experiment: Induction of autophagy in human OVCAR-5 cells assessed as reduction in cell viability at 25 nM incubated for 72 hrs in presence of bafilomycin by CellTiter-Blue Cell Viability assay; assay type: functional, cell-based; procedure, shortened: as §2
OVCAR-5 [11] = experiment: Induction of apoptosis in human OVCAR-5 cells assessed as increase in caspase-3/7 activity at 50 nM incubated for 48 hrs by fluorescent reporter assay
OVCAR-8 [12] = experiment: Induction of autophagy in human OVCAR-8 cells assessed as reduction in cell viability at 25 nM incubated for 72 hrs in the presence of 1 nM bafilomycin by CellTiter-Blue Cell Viability assay; assay type: functional, cell-based; procedure, shortened: as §2
OVCAR-3 [13] = experiment: Antitumor activity against human OVCAR-3 cells xenografted in immunodeficient NCr nu/nu mouse assessed as reduction in cell survival at 0.5 mg/kg, ip administrated once per day for 4 days measured on day 7 by MTT assay; assay type: functional, organism-based; conditions: time 7.0 day
Procedure, shortened: (§3)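 Female immunodeficient NCr nu/nu mice (6–8 weeks) carried intraperitoneal polyvinylidene fluoride hollow fibres holding OVCAR3 and OVCAR8 cells (day 0). Dosed ip once daily on days 3–6 in 2% DMSO/48% PEG300/50% H₂O diluted with H₂O. Fibres retrieved on day 7; cell viability by modified MTT assay. One-way ANOVA with Dunnett's test vs vehicle.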

OVCAR-3 (Homo sapiens) [14] = experiment: Anti-ferroptotic activity against human OVCAR-3 cells assessed as decrease in lipid peroxidation at 50 nM incubated for 24 hrs by C11-BODIPY staining based flow cytometric analysis
HeLa [15] = experiment: Induction of autophagy in human HeLa cells harboring eGFP-LC3 assessed as increase in LC3 puncta accumulation at 250 nM incubated for 4 hrs by Hoechst 33342 and DAPI staining based analysis; assay type: functional, cell-based
Procedure, shortened: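 HeLa stably expressing eGFP-LC3, 384-well plates, treated 4 h with serial dilutions starting at 250 nM, fixed in 4% formaldehyde, nuclei counterstained, imaged at 10× (FITC); LC3 puncta quantified by image analysis, normalised to DMSO, dose–response fitted.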

OVCAR-8 [16] = experiment: Antitumor activity against human OVCAR-8 cells xenografted in immunodeficient NCr nu/nu mouse assessed as reduction in cell survival at 0.5 mg/kg, ip administrated once per day for 4 days measured on day 7 by MTT assay; assay type: functional, organism-based; conditions: time 7.0 day; procedure, shortened: as §3
[17] = Toxicity in immunodeficient NCr nu/nu mouse xenografted with human OVCAR-8 cells assessed as change in body weight at 0.5 mg/kg, ip administrated once per day for 4 days measured measured on day 7 relative to control; assay type: organism-based; conditions: in vivo, 168 h, time 7 day
Procedure, shortened: (§4)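 Female immunodeficient NCr nu/nu mice, 6–8 weeks old, carried cells sealed in polyvinylidene fluoride hollow fibers implanted intraperitoneally on day 0. Dosing was i.p. once daily on days 3–6 in 2% DMSO:48% PEG300:50% H2O, diluted with H2O. Body weight was followed over the study, and fibers were retrieved on day 7.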

HeLa [18] = experiment: Induction of autophagic flux in human HeLa cells harbouring mCherry-eGFP-LC3 assessed as increase in number of autolysosomes at 10 nM incubated for 24 hrs by Hoechst 33342 and DAPI staining based analysis; assay type: functional, cell-based
Procedure, shortened: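 HeLa stably expressing mCherry-eGFP-LC3, 384-well plates, treated 24 h, fixed 12 min in 4% formaldehyde, nuclei stained, imaged at 10× under FITC and Texas Red filters; autolysosomes/autophagosomes quantified by high-content analysis and normalised to DMSO; chloroquine as control. Three biological replicates in duplicate.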

OVCAR-5 [19] = experiment: Inhibition of cell migration in human OVCAR-5 cells assessed as decrease in wound closure at 10 to 25 nM incubated for 48 hrs by wound healing assay; assay type: functional, cell-based; conditions: dose 10-25 nM
Procedure, shortened: (§5)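 Confluent monolayers scratched once, washed with PBS, then treated with 10 or 25 nM (paclitaxel 10 nM control) for 48 h. Scratch area imaged at 4× at 0 and 48 h, measured and normalised to vehicle. One-way ANOVA with Dunnett's test.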

OVCAR-8 [20] = experiment: Inhibition of cell migration in human OVCAR-8 cells assessed as decrease in wound closure at 10 to 25 nM incubated for 48 hrs by wound healing assay; assay type: functional, cell-based; conditions: dose 10-25 nM; procedure, shortened: as §5
OVCAR-8 [21] = experiment: Induction of apoptosis in human OVCAR-8 cells assessed as increase in apoptotic cells at 25 nM incubated for 48 hrs by Annexin V-FITC/propidium iodide staining based analysis; assay type: functional, cell-based; procedure, shortened: as §1
OVCAR-3 [22] = experiment: Cytotoxicity against human OVCAR-3 cells assessed as reduction in colony formation at 10 nM incubated for 8 hrs measured after 15 days by crystal violet staining based analysis; assay type: functional, cell-based; conditions: time 368.0 hrs
Procedure, shortened: (§6)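 Seeded at 200 cells per dish, attached overnight, exposed 8 h to 10 nM (DMSO vehicle 0.1%), then grown 15 days in untreated growth medium. Colonies fixed with 4% paraformaldehyde, stained with 0.05% crystal violet, counted and normalised to vehicle. Mean ± SEM, three biological replicates, one-way ANOVA with Dunnett's test.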

[23] = Cytotoxicity against human FT33 cells assessed as inhibition of cell growth for 72 hrs by CellTiter-Blue cell viability assay; assay type: toxicity, cell-based
Procedure, shortened: (§7)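 5000 cells seeded in triplicate, attached overnight, then exposed for 72 h to serial concentrations in DMSO vehicle (0.05%). Viability was read by fluorometric CellTiter-Blue. IC50 in nM comes from dose–response curves relative to DMSO control. Media: OVCAR3 in RPMI1640, OVCAR5/OVCAR8 in DMEM, hFT33 in DMEM-Ham's F12 50/50, all with 10% FBS. Data are mean ± SEM, three biological replicates.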

OVCAR-3 [24] = experiment: Cytotoxicity against human OVCAR-3 cells assessed as inhibition of cell growth for 72 hrs by CellTiter-Blue cell viability assay; assay type: functional, cell-based; conditions: OVCAR-3, 72 h; procedure, shortened: as §7
OVCAR-3 [25] = experiment: Anti-ferroptotic activity against human OVCAR-3 cells assessed as decrease in lipid peroxidation at 50 nM incubated for 24 hrs by C11-BODIPY staining based flow cytometric analysis; assay type: functional, cell-based
Procedure, shortened: (§8)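 Cells treated 24 h with 50 nM, with or without 2 μM ferrostatin-1; lipid peroxidation read as C11-BODIPY fluorescence in the green channel by flow cytometry.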

OVCAR-5 [26] = experiment: Cytotoxicity against human OVCAR-5 cells assessed as reduction in colony formation at 10 nM incubated for 8 hrs measured after 15 days by crystal violet staining based analysis; assay type: functional, cell-based; conditions: time 368.0 hrs; procedure, shortened: as §6
OVCAR-8 [27] = experiment: Induction of apoptosis in human OVCAR-8 cells assessed as decrease in caspase-3/7 activity at 50 nM incubated for 48 hrs in presence of by ZVAD-FMK fluorescent reporter assay
OVCAR-8 [28] = experiment: Cytotoxicity against human OVCAR-8 cells assessed as inhibition of cell growth for 72 hrs by CellTiter-Blue cell viability assay; assay type: functional, cell-based; conditions: OVCAR-8, 72 h; procedure, shortened: as §7
OVCAR-5 [29] = experiment: Induction of apoptosis in human OVCAR-5 cells assessed as decrease in caspase-3/7 activity at 50 nM incubated for 48 hrs in presence of by ZVAD-FMK fluorescent reporter assay
OVCAR-3 [30] = experiment: Induction of ferroptosis in human OVCAR-3 cells at 0.1 to 10 uM in the presence of ferrostatin-1 by CellTiterGlo assay; assay type: functional, cell-based; conditions: dose 0.1-10 µM
Procedure, shortened: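 OVCAR3 in 384-well plates (1000 cells/well), given 100 nM to 10 μM together with 2 μM ferrostatin-1, in triplicate; viability measured by CellTiter-Glo.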

OVCAR-5 [31] = experiment: Cytotoxicity against human OVCAR-5 cells assessed as inhibition of cell growth for 72 hrs by CellTiter-Blue cell viability assay; assay type: functional, cell-based; conditions: OVCAR-5, 72 h; procedure, shortened: as §7
OVCAR-8 [32] = experiment: Cytotoxicity against human OVCAR-8 cells assessed as reduction in colony formation at 10 nM incubated for 8 hrs measured after 15 days by crystal violet staining based analysis; assay type: functional, cell-based; conditions: time 368.0 hrs; procedure, shortened: as §6
OVCAR-8 [33] = experiment: Induction of apoptosis in human OVCAR-8 cells assessed as increase in caspase-3/7 activity at 50 nM incubated for 48 hrs by fluorescent reporter assay
OVCAR-3 [34] = experiment: Anti-ferroptotic activity against human OVCAR-3 cells assessed as decrease in lipid peroxidation at 50 nM incubated for 24 hrs in presence of ferrostatin-1 by C11-BODIPY staining based flow cytometric analysis; assay type: functional, cell-based; procedure, shortened: as §8
[35] = Toxicity in immunodeficient NCr nu/nu mouse xenografted with human OVCAR-3 cells assessed as change in body weight at 0.5 mg/kg, ip administrated once per day for 4 days measured measured on day 7 relative to control; assay type: organism-based; conditions: in vivo, 168 h, time 7 day; procedure, shortened: as §4

Cc1cc(=O)c(O)cc2c1C[C@H]1CC(C)(C)/C=C/C[C@]3(C)Oc4cc(O)c(=O)cc(C)c4C[C@H]3C[C@H](O)[C@@]1(C)O2
Activity (OVCAR-3 [1]): Active | Activity (OVCAR-3 [2]): Active | Activity (OVCAR-3 [3]): Active | Activity (OVCAR-3 [4]): Active | Activity (OVCAR-8 [5]): Active | Activity (OVCAR-5 [6]): inactive | Activity (OVCAR-3 [7]): inactive | Activity (OVCAR-3 (Homo sapiens) [8]): Active | Activity (OVCAR-3 [9]): Active | Activity (OVCAR-5 [10]): inactive | Activity (OVCAR-5 [11]): Active | Activity (OVCAR-8 [12]): inactive | Activity (OVCAR-3 [13]): Active | Activity (OVCAR-3 (Homo sapiens) [14]): Active | Activity (HeLa [15]): Active | Activity (OVCAR-8 [16]): inactive | Activity [17]: > 12% | Activity (HeLa [18]): Active | inhibition (OVCAR-5 [19]): Active | inhibition (OVCAR-8 [20]): Active | Activity (OVCAR-8 [21]): Active | Activity (OVCAR-3 [22]): Active | IC50 at 72 h [23]: 170 nM | IC50 (OVCAR-3 [24]): 9.7 nM | Activity (OVCAR-3 [25]): Active | Activity (OVCAR-5 [26]): Active | Activity (OVCAR-8 [27]): Active | IC50 (OVCAR-8 [28]): 12 nM | Activity (OVCAR-5 [29]): Active | Activity (OVCAR-3 [30]): Active | IC50 (OVCAR-5 [31]): 11 nM | Activity (OVCAR-8 [32]): Active | Activity (OVCAR-8 [33]): Active | Activity (OVCAR-3 [34]): Active | Activity [35]: <= 12%
